A selection: hits, their analogues and other compounds. The true share with any hit is near 1.7%.
IDE cell inh – human IDE inhibitors in live cells, primary screen, fluorescence polarization, HEK cells, FAbetaB substrate. Insulin-degrading enzyme (Homo sapiens), P14735. FAbetaB cleavage. inhibition, % at 5.59 µM. actives 0.41% (n = 320,000). AID 434962, 2010;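 active = percent inhibition above the average of all tested compounds plus 3 SD, set per screening campaign, cut at about 16% in these data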;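 also: IDE supplied by intact live HEK cells; FP after avidin binding of uncleaved biotin substrate so inhibition keeps polarization high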
Tb MetRS inh – T. brucei MetRS inhibitors, primary screen, biochemical, luminescence; methionyl-tRNA synthetase (Trypanosoma brucei brucei); purified T. brucei MetRS, ATP depletion, Kinase-Glo luminescence; inhibition, % at 11.9 µM; actives 0.4% (n = 360,000); AID 624268, 2012;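 active = inhibition above a per-plate cutoff of the control wells' mean inhibition plus 3 SD, cut at about 5.5% in these data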
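Material – parasite MetRS enzyme · Medium – HEPES-MgCl2-KCl buffer plus DTT, spermine, BSA, pyrophosphatase · Reagent – ATP, methionine and E. coli bulk tRNA substrates · Times – 15 min enzyme-compound preincubation, 2 h reaction, 10 min detection, 25 °C · Measured by – luminescence of leftover ATP · Evaluation – percent inhibition relative to median high and low control wells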
HNF4A DNA FP – change in binding of human HNF4A to DNA, primary screen, biochemical, fluorescence polarization, FITC-DNA; Hepatocyte nuclear factor 4-alpha (Homo sapiens), P41235; 1 h; activity change, % at 10 µM; actives 0.3% (n = 360,000); AID 1224865, 2016; in the data active = activity change above about 30%, passing the limit was not always enough
TPT1 inh – Candida albicans TPT1 enzyme inhibitors, primary screen, biochemical, fluorescence polarization; tRNA 2'-phosphotransferase TPT1 (Candida albicans SC5314); inhibition, % at 5 µM; recombinant caTPT1, FP RNA substrate dephosphorylation; actives 0.81% (n = 300,000);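 active = inhibition above the mean of all tested compounds plus 3 SD, set per screening campaign, cut at about 24% in these data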
CSN deneddyl inh – inhibitors of CSN-mediated cullin deneddylation, primary screen, biochemical, fluorescence polarization, uHTS; COP9 signalosome complex subunit 5 (Homo sapiens), Q92905; Purified CSN, SCF-Nedd8-OG deneddylation; inhibition, % at 12.5 µM; actives 0.38% (n = 360,000);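 active = pattern-corrected inhibition above about 35%, with an unprinted fluorescence ratio check between 0.5 and 1.5, limit read from the data, passing the limit was not always enough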
Target sequence (Q92905 whole entry, looked up, one chain of several): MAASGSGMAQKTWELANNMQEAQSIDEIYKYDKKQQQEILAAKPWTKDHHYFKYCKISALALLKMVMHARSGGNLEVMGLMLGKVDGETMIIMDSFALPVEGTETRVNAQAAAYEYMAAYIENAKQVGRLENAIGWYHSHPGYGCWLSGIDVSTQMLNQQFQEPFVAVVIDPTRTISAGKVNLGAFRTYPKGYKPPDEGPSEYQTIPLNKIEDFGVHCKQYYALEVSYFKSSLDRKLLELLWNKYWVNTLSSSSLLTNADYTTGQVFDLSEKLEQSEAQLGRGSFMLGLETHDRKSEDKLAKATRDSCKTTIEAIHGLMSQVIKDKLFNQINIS
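Detection – fluorescence polarization · System – HEK293T-derived human Csn5 enzyme · Controls – substrate-only high control, full reaction low control · Timing – 90 min, room temperature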
IDE act – human IDE activators in live cells, primary screen, fluorescence polarization, HEK cells, FAbeta-B substrate | FAbeta-B cleavage; 0% vehicle, 100% cell-free pure enzyme wells | activation, % at 5.96 µM | actives 0.073% (n = 340,000);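 active = activation above the mean of all tested compounds plus 3 SD, set per screening campaign, cut at about 17% in these data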
caTPT1 confirm – Candida albicans TPT1 inhibitors, confirmation, biochemical, fluorescence polarization, triplicate | inhibition, % at 5 µM | recombinant caTPT1, RNase T1 coupled | actives 74% (n = 2,400) | shares compounds with TPT1 inh;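 active = inhibition above the primary screen limit, the mean inhibition of all tested compounds plus 3 SD, cut at about 25% in these data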
RNase T1 inh – RNase T1 inhibitors, counter-screen for TPT1 inhibitor project, biochemical, fluorescence polarization. shares compounds with TPT1 inh. RNase T1 cleavage, 1536-well. inhibition, % at 5 µM. actives 83% (n = 2,400);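 active = inhibition above the solvent-only control well mean plus 3 SD, limit set per screening run, cut at about 23% in these data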;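 also: inhibitors block cleavage so intact labeled substrate keeps polarization high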
Target sequence (P00651 whole entry, looked up): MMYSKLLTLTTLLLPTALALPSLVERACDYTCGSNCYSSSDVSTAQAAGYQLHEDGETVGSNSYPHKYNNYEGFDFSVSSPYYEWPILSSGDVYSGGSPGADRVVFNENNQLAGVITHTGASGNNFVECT
A number is an active result; i = inactive; nt = not tested or not shown.

SMILES	IDE cell inh	Tb MetRS inh	HNF4A DNA FP	TPT1 inh	CSN deneddyl inh	IDE act	caTPT1 confirm	RNase T1 inh
CC1(C(=O)NS(=O)(=O)c2cccc(C#N)c2)CCN1C(=O)Cc1ccccc1 (stereo not given)	nt	i	i	nt	i	nt	nt	nt
Cc1cc(-n2ccnc2)n2c(nc3ccccc32)c1C#N	i	i	i	i	i	i	nt	nt
COC(=O)CCC(=O)NNC(=O)CCCOc1ccc(Cl)cc1Cl	i	i	i	i	i	i	nt	nt
Cc1cc(C)cc(N=Cc2[nH]c3ccc(Br)c(Cl)c3c2O)c1	i	i	i	121	i	i	111	111
Cc1ccc(C(=O)NCCNC(=O)c2ccccn2)cc1	i	i	i	i	i	i	nt	nt
Cn1cccc1/C=C1/SC(=S)N(CC(=O)O)C1=O	i	i	81	89	50	i	110	120
COc1ccc(-c2c(-c3ccsc3)oc3c2C(O)CCC3)cn1 (stereo not given)	nt	i	i	nt	i	nt	nt	nt
CCN1C(=O)/C(=C\N2CCN(C(=O)c3ccco3)CC2)SC1=S	i	i	i	i	i	i	nt	nt
O=C(Cc1ccc(Cl)cc1)NNC(=S)NC(=O)c1cccnc1	i	i	i	35	i	i	45	58
COc1ccc(OC)c(S(=O)(=O)N(C(C)=O)c2ccc3oc(=O)sc3c2)c1	i	i	i	i	i	i	nt	nt
CN1C(=O)/C(=C/c2coc3ccc(O)cc3c2=O)SC1=S	i	i	i	i	i	i	nt	nt
O=C(NCCN1C(=O)S/C(=C\c2ccccc2)C1=O)C1CCN(S(=O)(=O)c2cccs2)CC1	i	i	i	i	i	i	nt	nt
Cc1ccc(/C=C(\C#N)C(=O)Nc2c(C)cccc2C)s1	i	i	i	30	35	i	41	53
CCC(=O)NNC(=S)NC(=O)c1ccc(C)cc1	i	i	i	i	i	i	nt	nt
O=C(C1=C(O)C(=O)N(CCN2CCOCC2)C1c1cccs1)c1cc2ccccc2o1 (stereo not given)	i	i	i	55	i	i	i	i
O=C1CCCN1CCCn1cnc2c([nH]c3ccc(F)cc32)c1=O	i	i	i	i	i	i	nt	nt
COC(=O)Cn1cnc2sc3c(c2c1=O)CCCC3	i	i	i	i	i	i	nt	nt
COCCNCC(=O)Nc1ccc(OC(F)(F)F)cc1	i	i	i	62	i	i	i	i
C=CCN1C(=O)N/C(=C/c2ccc(N3CCOCC3)o2)C1=O	i	nt	nt	28.9	nt	nt	104.6	112.5
Oc1c(C=Nc2ccccc2)sc(=S)n1Cc1ccccc1	i	i	i	43	i	i	43	59
Cc1ccc(S(=O)(=O)N2C[C@H]3C(=O)C[C@@H](c4ccccc4F)N(S(=O)(=O)c4ccc(C)cc4)[C@H]3C[C@H]2c2ccccc2)cc1	nt	i	i	nt	i	nt	nt	nt
Cc1cc(C)nc(N/N=C/C2=C(N3CCOCC3)C(=C\c3ccc(Cl)cc3)/CC2)n1	i	i	i	i	i	i	nt	nt
CC(=O)N1C(=O)C(=C2C=C(C)OC(C)=C2)c2ccccc21	i	i	i	27.4	i	i	72.1	54.9
Cc1cc2oc3ccc(NCCCN4CCOCC4)cc3c(=O)c2cc1C	i	i	i	i	i	i	nt	nt
ClCC1NCC(c2ccccc2Cl)c2c1[nH]c1ccccc21 (stereo not given)	i	i	i	89	i	i	i	i
SMILES	IDE cell inh	Tb MetRS inh	HNF4A DNA FP	TPT1 inh	CSN deneddyl inh	IDE act	caTPT1 confirm	RNase T1 inh
Cc1ccc(OCCCC(=O)N(C)CC(=O)Nc2c(C)cccc2C)cc1	nt	i	i	nt	i	nt	nt	nt
Cc1nn(CC(=O)c2ccc(Br)s2)c(C)c1[N+](=O)[O-]	i	i	i	33	i	i	49	63
CCc1cc2c(SCc3nc4sc(C(C)=O)c(C)c4c(=O)[nH]3)ncnc2s1	i	i	i	37	i	i	33	50
C/C(=N/NC(=O)c1cccc(N2CCCC2=O)c1)c1ccncc1	i	i	i	i	i	i	nt	nt
Cc1ccc(NC(=O)C(C)Sc2nnc(-c3cccnc3)o2)cc1 (stereo not given)	i	i	i	i	i	i	nt	nt
O=C(Nc1nccs1)c1ccc(N2C(=O)C3CCCCC3C2=O)cc1 (stereo not given)	i	i	i	65	i	i	i	i
O=C(NNc1nc(N2CCOCC2)nc(N2CCOCC2)n1)Nc1ccc(Cl)cc1	i	nt	nt	i	nt	nt	nt	nt
O=C(c1ccc(CS(=O)c2ccccc2Cl)o1)N1CCN(c2ccccn2)CC1 (stereo not given)	i	i	i	i	i	i	nt	nt
COc1ccc(N=NC2=C(O)CC(C)(C)CC2=O)c(OC)c1	i	i	51.5	60.2	i	i	60.8	74.9
COc1ccc(CCNC(=O)c2ccc([N+](=O)[O-])cc2Cl)cc1OC	i	i	i	i	i	i	nt	nt
COc1ccccc1NC(=O)c1sc2nc(-c3ccco3)ccc2c1N	i	i	i	28	i	i	i	27
COc1ccc2c(c1)CC/C(=C\Nc1ccc3c(c1)OCO3)C2=O	i	i	45	65	i	i	74	87
O=C(O)c1ccccc1N/N=C\c1ccnc2ccccc12	i	i	i	24	i	i	i	30
CCOc1ccccc1C(=O)Nc1nccs1	i	i	i	27	i	i	i	i
Cc1ccsc1C1CC(=O)OC2=C1C(=O)CC(C)(C)C2 (stereo not given)	i	nt	nt	109	nt	nt	i	i
O=C1/C(=C/Nc2ccc3c(c2)OCO3)CCc2ccccc21	i	i	49	83	i	i	57	74
